Data on three molecules can be found in ChEMBL document CHEMBL1132990, “Synthesis, conformational analysis, and biological activity of C-thioribonucleosides related to tiazofurin” (J Med Chem, 2000).

Broadly, the IC50 is the concentration that inhibits the measured activity by half. One may read the inhibition as how much of the control response was suppressed.

The test system of assay [1] is K562. Description: Concentration required to inhibit 50% of the cell proliferation of the Human myelogenous leukemia K562 cells. It is filed as functional, cell-based. The method, boiled down: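 K562 cells in log phase (RPMI 1640 + 10% FBS, 5% CO2, 37 °C), seeded at 1 × 10⁵ cells/mL and exposed continuously to compounds (0.5-100 µM, in saline) or saline for 48 h. Cells counted by Coulter counter; inhibition = % reduction in proliferation versus saline; IC50 = concentration giving 50% inhibition at 48 h.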

In assay [2] the test system is K562. Description: Tested for the influence on the ribonucleotide (GTP) concentration in myelogenous leukemia K562 cell culture. It is filed as functional, Homo sapiens. The method, boiled down:
(§1)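 Cultured K562 cells given 100 µM compound (2 µM for reference furanoside) or saline for 2 h at 37 °C, then centrifuged, washed once in cold saline and extracted with cold 10% trichloroacetic acid before nucleotide pool measurement.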

The test system of assay [3] is K562. Description: Tested for the influence on the ribonucleotide (IMP) concentration in myelogenous leukemia K562 cell culture. It is filed as functional, Homo sapiens. The gist of the method: as §1
For assay [4], the target named is Inosine-5'-monophosphate dehydrogenase (IMPDH) (Homo sapiens) (UniProt P20839+P12268). Description: Inhibitory activity against Inosine-5'-monophosphate dehydrogenase in human myelogenous leukemia K562 cells in culture. It is filed as cell-based. Particulars: concentration not given here.
Sequence of Inosine-5'-monophosphate dehydrogenase (IMPDH) (Homo sapiens) (P20839 whole entry, looked up, other chains not shown): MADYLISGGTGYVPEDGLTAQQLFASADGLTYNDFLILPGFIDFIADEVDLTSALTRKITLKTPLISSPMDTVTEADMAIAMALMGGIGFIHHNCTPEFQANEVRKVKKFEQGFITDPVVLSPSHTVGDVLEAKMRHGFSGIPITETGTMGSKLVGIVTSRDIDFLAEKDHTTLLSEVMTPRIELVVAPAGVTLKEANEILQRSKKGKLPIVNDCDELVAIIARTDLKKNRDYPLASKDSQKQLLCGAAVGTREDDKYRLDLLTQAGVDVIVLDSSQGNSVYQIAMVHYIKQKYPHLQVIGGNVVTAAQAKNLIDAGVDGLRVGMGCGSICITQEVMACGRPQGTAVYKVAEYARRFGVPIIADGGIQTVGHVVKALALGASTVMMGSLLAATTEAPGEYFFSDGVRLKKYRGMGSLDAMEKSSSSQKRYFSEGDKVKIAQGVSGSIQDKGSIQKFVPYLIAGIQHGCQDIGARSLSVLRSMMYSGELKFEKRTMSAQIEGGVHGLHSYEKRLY

Molecule `NC(=O)c1csc([C@@H]2S[C@H](CO)[C@H](O)C2O)c1` (stereo not given in full) [THIOPHENTHIOFURIN] displayed an IC50 in assay [1] of 67 µM. The Control in assay [2] turned out to be 83.9%; in assay [3], 111%.
`NC(=O)c1csc([C@@H]2O[C@H](CO)[C@@H](O)[C@H]2O)c1`: in assay [4], the inhibition is 76%. In assay [1], this molecule gave an IC50 of 1.7 µM. The Control in assay [2] was found to be 96.6%; in assay [3], 112%.
`NC(=O)c1coc([C@@H]2S[C@H](CO)[C@H](O)C2O)c1` (stereo not given in full) [FURANTHIOFURIN]: inhibition in assay [1] was half-maximal at 4700 µM (IC50). Also, the Control in assay [2] was found to be 66.1%; in assay [3], 105%.
